Source: ChEMBL document CHEMBL1130016 (J Med Chem, 1997)
pIC50: −log10 of the molar value.

Columns and labels:
[1] = molecular target: Sodium-dependent dopamine transporter (Rattus norvegicus, UniProt P23977); assay: In vitro inhibition of [3H]WIN-35 428 binding to dopamine transporter on rat striatal membranes.; type: cell membranes, Membrane
Procedure, shortened: (§1)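 Compounds dissolved in 10% DMSO. Incubation ended by filtration, and filter-bound radioactivity was counted by liquid scintillation at about 35% efficiency for 3H. IC50 values were determined. Mean ± SEM of three independent experiments, each in triplicate.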

[2] = molecular target: Sodium-dependent serotonin transporter (Rattus norvegicus, UniProt P31652); assay: In vitro inhibition of [3H]citalopram binding to serotonin transporter on rat striatal membranes.; type: cell membranes, Membrane; procedure, shortened: as §1
[3] = molecular target: Monoamine transporters; serotonin & dopamine (Rattus norvegicus) (UniProt P31652+P23977); assay: Ratio of inhibitory activity against Serotonin Transporter compared to Dopamine Transporter; type: protein assay
Procedure, shortened: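 Selectivity is expressed as SERT/DAT, the ratio of binding values from rat striatal membranes. SERT was labelled with [3H]citalopram and DAT with [3H]WIN 35,428. Binding was ended by filtration and counted by scintillation. Values come from three independent experiments, each run in triplicate.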

Sequence of Sodium-dependent serotonin transporter (P31652 whole entry): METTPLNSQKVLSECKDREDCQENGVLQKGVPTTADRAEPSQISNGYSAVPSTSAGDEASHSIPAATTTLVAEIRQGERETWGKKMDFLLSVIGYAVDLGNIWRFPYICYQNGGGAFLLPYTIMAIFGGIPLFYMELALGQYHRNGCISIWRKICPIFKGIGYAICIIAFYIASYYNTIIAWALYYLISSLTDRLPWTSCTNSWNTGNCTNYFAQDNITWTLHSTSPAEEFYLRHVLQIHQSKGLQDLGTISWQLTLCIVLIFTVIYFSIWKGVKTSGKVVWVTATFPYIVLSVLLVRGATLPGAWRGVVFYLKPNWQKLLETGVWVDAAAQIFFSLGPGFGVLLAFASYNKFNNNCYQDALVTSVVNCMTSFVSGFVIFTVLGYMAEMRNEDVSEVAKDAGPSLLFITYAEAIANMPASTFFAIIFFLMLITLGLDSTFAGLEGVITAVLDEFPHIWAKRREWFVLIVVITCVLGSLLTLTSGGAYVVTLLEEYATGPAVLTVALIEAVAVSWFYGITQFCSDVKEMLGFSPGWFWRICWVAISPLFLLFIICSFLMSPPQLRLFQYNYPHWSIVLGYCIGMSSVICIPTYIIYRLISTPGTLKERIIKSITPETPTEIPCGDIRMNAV
Sequence of Monoamine transporters; serotonin & dopamine (Rattus norvegicus) (P23977 whole entry, looked up): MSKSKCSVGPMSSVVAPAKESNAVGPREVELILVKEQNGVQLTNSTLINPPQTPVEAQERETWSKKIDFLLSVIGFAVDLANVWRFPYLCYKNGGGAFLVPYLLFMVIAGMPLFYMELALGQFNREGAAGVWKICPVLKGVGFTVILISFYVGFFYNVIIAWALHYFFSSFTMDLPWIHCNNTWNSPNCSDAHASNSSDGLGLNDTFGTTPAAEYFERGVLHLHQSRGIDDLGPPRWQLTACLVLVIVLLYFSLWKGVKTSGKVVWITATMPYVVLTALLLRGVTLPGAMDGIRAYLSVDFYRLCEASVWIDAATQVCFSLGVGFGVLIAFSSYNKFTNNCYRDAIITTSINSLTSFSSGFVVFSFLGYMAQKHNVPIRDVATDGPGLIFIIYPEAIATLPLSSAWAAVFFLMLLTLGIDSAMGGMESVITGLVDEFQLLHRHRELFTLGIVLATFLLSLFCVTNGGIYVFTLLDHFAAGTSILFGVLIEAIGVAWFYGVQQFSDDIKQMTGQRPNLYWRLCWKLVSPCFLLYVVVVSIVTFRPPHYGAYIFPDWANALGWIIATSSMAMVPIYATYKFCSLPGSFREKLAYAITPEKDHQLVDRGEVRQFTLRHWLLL
Sequence of Monoamine transporters; serotonin & dopamine (Rattus norvegicus) (P31652 whole entry, looked up): as the sequence (P31652 whole entry) above
Sequence of Sodium-dependent dopamine transporter (P23977 whole entry): as the sequence (P23977 whole entry, looked up) above

SMILES | pIC50 [1] | pIC50 [2] | Ratio [3]
c1ccc(C(OCCC2CCN(Cc3cccnc3)CC2)c2cccs2)cc1 (stereo unspecified) | 7.23 | 6.03 | 15.9
Brc1ccc(CN2CCC(CCOC(c3ccccc3)c3ccccc3)CC2)cc1 | 7.51 | 5.83 | 48
c1ccc(C(OCCC2CCN(Cc3cc4ccccc4s3)CC2)c2ccccc2)cc1 | 6.76 | 5.81 | 8.9
c1ccc(C(OCCC2CCN(Cc3cccs3)CC2)c2ccccc2)cc1 | 7.23 | 5.90 | 21
c1ccc(CN2CCC(CCOC(c3ccccc3)c3ccccc3)CC2)cc1 |  |  | 49
COc1ccc(CN2CCC(CCOC(c3ccccc3)c3ccccc3)CC2)cc1 | 7.56 | 5.91 | 45
Clc1ccc(CN2CCC(CCOC(c3ccccc3)c3ccccc3)CC2)cc1Cl | 7.07 | 5.54 | 33.6
Nc1ccc(CN2CCC(CCOC(c3ccccc3)c3ccccc3)CC2)cc1 | 7.00 | 5.80 | 15.6
Fc1ccc(CN2CCC(CCOC(c3ccccc3)c3ccccc3)CC2)cc1 |  | 5.72 | 112
Cc1ccc(CN2CCC(CCOC(c3ccccc3)c3ccccc3)CC2)cc1 | 7.64 | 5.86 | 60.4
Fc1ccc(CN2CCC(CCOC(c3ccccc3)c3ccc(F)cc3)CC2)cc1 (stereo unspecified) | 7.85 | 5.90 | 89
c1ccc(CN2CCC(CCOC(c3ccccc3)c3cccs3)CC2)cc1 (stereo unspecified) | 7.57 | 6.13 | 27
c1ccc(C(OCCC2CCN(Cc3cccnc3)CC2)c2ccccc2)cc1 | 7.31 | 6.17 | 13.9
Clc1ccc(CN2CCC(CCOC(c3ccccc3)c3ccccc3)CC2)cc1 | 7.61 | 5.79 | 65.1
O=[N+]([O-])c1ccc(CN2CCC(CCOC(c3ccccc3)c3ccccc3)CC2)cc1 | 7.79 | 5.75 | 108
Fc1ccc(CN2CCC(CCOC(c3ccccc3)c3ccc(Cl)cc3)CC2)cc1 (stereo unspecified) | 7.28 | 5.74 | 34.4
Fc1ccc(CN2CCC(CCOC(c3ccccc3)c3ccccc3)CC2)cc1Cl | 7.55 | 5.60 | 90
Fc1ccc(CN2CCC(CCOC(c3ccccc3)c3cccs3)CC2)cc1 (stereo unspecified) | 7.86 | 5.86 | 100
